Reference: ChEMBL document CHEMBL4406918, “Inhibitory Effects of Multivalent Polypeptides on the Proliferation and Metastasis of Breast Cancer Cells” (ACS Med Chem Lett, 2019)
Active and inactive are the calls of the source. The rule behind the calls is not given here.

Columns and labels:
4T1 [1] = test: Antitumour activity against mouse 4T1 cells xenografted in BALB/c mouse assessed as increase in damage of tumor tissue at 10 mg/kg administered intratumorally and measured after 24 days by H and E staining based inverted optical microscopic method; type: functional, organism-based
How it was run: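 Tumours from 4T1-bearing BALB/c mice given 6 doses of 10 mg/kg (saline control) were sectioned and stained with H&E, plus CD31, Ki-67 and TUNEL.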

4T1 [2] = test: Induction of apoptosis in mouse 4T1 cells assessed as viable cells at 0.4 mM incubated for 24 hrs by Annexin V-FITC/PI based FACS analysis (reference value: 92.2%); type: functional; details: 4T1, 24 h, read-out: Activity
[3] = Toxicity in BALB/c mouse xenografted with mouse 4T1 cells assessed as change in blood urea nitrogen level at 10 mg/kg administered intratumorally and measured after 24 days; type: organism-based; details: in vivo, other, 576 h
4T1 [4] = test: Inhibition of metastasis in mouse 4T1 cells assessed as disruption in F-actin arrangement at 0.2 mM incubated for 24 hrs by Hoechst 33342 staining based confocal laser scanning microscopic method; type: functional, cell-based
How it was run: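 After 24 h at 0.2 mM, 4T1 cells were stained for F-actin with Alexa Fluor 488 phalloidin and for nuclei with Hoechst 33342, then imaged by fluorescence for cytoskeletal arrangement and cell morphology.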

Erythrocyte = test: Hemolytic activity in BALB/c mouse RBC at 3.2 mM incubated for 2 hrs by UV-Vis spectrophotometric analysis; type: ADME, cell-based; details: 3200 µM
How it was run: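 Hemolysis assay on red blood cells with dendrimers up to 3.2 mM. Result is expressed as hemolysis rate, with under 5% taken as acceptable.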

[5] = Toxicity in BALB/c mouse xenografted with mouse 4T1 cells assessed as induction of morphological lesions in heart at 10 mg/kg administered intratumorally and measured after 24 days by H and E staining based inverted optical microscopic method; type: organism-based; details: in vivo, other, 576 h
[6] = molecular target: Matrix metalloproteinase-9 (Mus musculus) (UniProt P41245); test: Residual MMP9 activity in mouse 4T1 cells at 0.2 mM incubated for 24 hrs by coomassie brilliant blue staining based gelatin zymography assay relative to control
Chain of Matrix metalloproteinase-9 (Mus musculus) (P41245 whole entry): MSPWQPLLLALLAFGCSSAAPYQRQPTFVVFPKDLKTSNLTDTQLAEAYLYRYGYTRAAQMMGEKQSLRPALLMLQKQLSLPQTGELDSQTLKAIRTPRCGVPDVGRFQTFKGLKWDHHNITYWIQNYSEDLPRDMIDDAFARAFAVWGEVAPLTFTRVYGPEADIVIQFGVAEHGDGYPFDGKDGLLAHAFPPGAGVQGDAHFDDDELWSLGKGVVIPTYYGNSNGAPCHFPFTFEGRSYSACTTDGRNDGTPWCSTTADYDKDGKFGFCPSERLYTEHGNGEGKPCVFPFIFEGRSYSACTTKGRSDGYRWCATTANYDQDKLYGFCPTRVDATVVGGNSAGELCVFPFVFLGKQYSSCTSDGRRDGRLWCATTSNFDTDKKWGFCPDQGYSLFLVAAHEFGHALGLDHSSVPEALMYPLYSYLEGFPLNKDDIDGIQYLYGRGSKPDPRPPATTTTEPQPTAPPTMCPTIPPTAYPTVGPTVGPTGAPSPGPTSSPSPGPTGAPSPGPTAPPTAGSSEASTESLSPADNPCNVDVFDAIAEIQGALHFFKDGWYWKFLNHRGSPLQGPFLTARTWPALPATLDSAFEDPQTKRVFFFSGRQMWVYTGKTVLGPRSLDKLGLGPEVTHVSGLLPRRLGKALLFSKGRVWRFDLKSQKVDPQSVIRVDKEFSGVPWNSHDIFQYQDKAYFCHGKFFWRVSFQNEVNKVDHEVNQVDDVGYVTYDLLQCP

4T1 [7] = test: Antitumour activity against mouse 4T1 cells xenografted in BALB/c mouse assessed as inhibition in tumor growth at 10 mg/kg administered intratumorally and measured every 3 days for 24 days; type: functional, organism-based
How it was run: (§1)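 BALB/c mice bearing subcutaneous 4T1 tumours received 6 doses of 10 mg/kg, with equal YSL-monomer molar amounts across compounds and saline as control. Tumour volume growth curves and body weights were tracked. Mean ± SD, n = 5.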

4T1 [8] = test: Inhibition of metastasis in mouse 4T1 cells assessed as formation of pseudopods at 0.2 mM incubated for 24 hrs by SEM analysis; type: functional, cell-based
How it was run: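 4T1 cells treated 24 h, then imaged by scanning electron microscopy for pseudopod formation. Dendrimers were tested at 0.2 mM and the reference at 10–5 mM.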

4T1 [9] = test: Induction of apoptosis in mouse 4T1 cells at 0.4 mM incubated for 24 hrs by PI staining based inverted microscopic method; type: functional, cell-based
How it was run: (§2)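 Live–dead staining of 4T1 cells after 24 h exposure to 0.4 mM, read by PI staining. A 0.8 mM level was also examined.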

4T1 [10] = test: Induction of cell death in mouse 4T1 cells incubated for 24 hrs by PI staining based inverted microscopic method; type: functional; how it was run: as §2
4T1 [11] = test: Antitumour activity against mouse 4T1 cells xenografted in BALB/c mouse assessed as increase in number of TUNEL positive cells at 10 mg/kg administered intratumorally and measured after 24 days by H and E staining based inverted optical microscopic method; type: functional, organism-based
How it was run: (§3)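 BALB/c mice bearing subcutaneous 4T1 tumours received 6 doses at 10 mg/kg body weight, matched for YSL monomer molar amount, with saline as control. Tumour sections were stained for H&E, CD31, Ki-67 and TUNEL. n = 5.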

[12] = Toxicity in BALB/c mouse xenografted with mouse 4T1 cells assessed as change in body weight at 10 mg/kg administered intratumorally and measured after 24 days; type: organism-based; details: in vivo, other, 576 h; how it was run: as §1
4T1 [13] = test: Antiproliferative activity against mouse 4T1 cells at 0.1 mM incubated for 24 hrs by MTT assay; type: functional, cell-based
4T1 [14] = test: Potency index, ratio of test compound effect to YSL effect for inhibition of cell migration in mouse 4T1 cells; type: functional
4T1 [15] = test: Induction of apoptosis in mouse 4T1 cells assessed as late apoptotic cells at 0.4 mM incubated for 24 hrs by Annexin V-FITC/PI based FACS analysis (reference value: 6.62%); type: functional
4T1 [16] = test: Induction of cell cycle arrest in mouse 4T1 cells assessed as accumulation at G2/M phase at 0.4 mM incubated for 24 hrs by PI staining based flow cytometric analysis (reference value: 19.82%); type: functional
4T1 [17] = test: Inhibition of metastasis in mouse 4T1 cells assessed as shortening in actin filaments at 0.2 mM incubated for 24 hrs by Hoechst 33342 staining based confocal laser scanning microscopic method; type: functional, cell-based
How it was run: (§4)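 After 24 h treatment, 4T1 cells were stained with Alexa Fluor 488 phalloidin for F-actin and Hoechst 33342 for nuclei, then imaged by fluorescence microscopy to assess cytoskeleton and cell morphology.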

4T1 [18] = test: Induction of apoptosis in mouse 4T1 cells assessed as early apoptotic cells at 0.4 mM incubated for 24 hrs by Annexin V-FITC/PI based FACS analysis (reference value: 0.76%); type: functional
4T1 [19] = test: Antitumour activity against mouse 4T1 cells xenografted in BALB/c mouse assessed as reduction in number of Ki67 positive tumor cells at 10 mg/kg administered intratumorally and measured after 24 days by H and E staining based inverted optical microscopic method; type: functional, organism-based; how it was run: as §3
4T1 [20] = test: Induction of cell cycle arrest in mouse 4T1 cells assessed as accumulation at S phase at 0.4 mM incubated for 24 hrs by PI staining based flow cytometric analysis (Rvb =42.35%); type: functional
[21] = Toxicity in BALB/c mouse xenografted with mouse 4T1 cells assessed as induction of morphological lesions in liver at 10 mg/kg administered intratumorally and measured after 24 days by H and E staining based inverted optical microscopic method; type: organism-based; details: in vivo, other, 576 h
4T1 [22] = test: Inhibition of cell migration in mouse 4T1 cells assessed as wound closure rate at 0.2 mM measured up to 36 hrs by inverted optical microscopic method based wound healing assay (reference value: 82%); type: functional; parameters: scale not given: the % may be the effect or the level left
4T1 [23] = test: Inhibition of metastasis in mouse 4T1 cells assessed as cell shrinkage at 0.2 mM incubated for 24 hrs by Hoechst 33342 staining based confocal laser scanning microscopic method; type: functional; how it was run: as §4
4T1 [24] = test: Antitumour activity against mouse 4T1 cells xenografted in BALB/c mouse assessed as reduction in number of lung tumor metastatic nodules at 10 mg/kg administered intratumorally and measured after 24 days by H and E staining based inverted optical microscopic method; type: functional, organism-based
How it was run: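 After 6 doses of 10 mg/kg to 4T1 tumour-bearing BALB/c mice (saline control), lungs were photographed whole and examined histopathologically for the number and size of metastatic nodules.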

4T1 [25] = test: Antitumour activity against mouse 4T1 cells xenografted in BALB/c mouse assessed as […] at 10 mg/kg administered intratumorally and measured after 24 days by H and E staining based inverted optical microscopic method; type: functional, organism-based; how it was run: as §3
4T1 [26] = test: Induction of apoptosis in mouse 4T1 cells assessed as necrotic cells at 0.4 mM incubated for 24 hrs by Annexin V-FITC/PI based FACS analysis (reference value: 0.47%); type: functional

**Q.** Which Activity (4T1 [1]) does the source give for `COC(=O)[C@H](CCCCNC(=O)[C@H](CCCCNC(=O)[C@H](CCCCNC(=O)[C@H](CC(C)C)NC(=O)[C@H](CO)NC(=O)[C@@H](N)Cc1ccc(O)cc1)NC(=O)[C@H](CC(C)C)NC(=O)[C@H](CO)NC(=O)[C@@H](N)Cc1ccc(O)cc1)NC(=O)[C@H](CCCCNC(=O)[C@H](CC(C)C)NC(=O)[C@H](CO)NC(=O)[C@@H](N)Cc1ccc(O)cc1)NC(=O)[C@H](CC(C)C)NC(=O)[C@H](CO)NC(=O)[C@@H](N)Cc1ccc(O)cc1)NC(=O)[C@H](CCCCNC(=O)[C@H](CCCCNC(=O)[C@H](CC(C)C)NC(=O)[C@H](CO)NC(=O)[C@@H](N)Cc1ccc(O)cc1)NC(=O)[C@H](CC(C)C)NC(=O)[C@H](CO)NC(=O)[C@@H](N)Cc1ccc(O)cc1)NC(=O)[C@H](CCCCNC(=O)[C@H](CC(C)C)NC(=O)[C@H](CO)NC(=O)[C@@H](N)Cc1ccc(O)cc1)NC(=O)[C@H](CC(C)C)NC(=O)[C@H](CO)NC(=O)[C@@H](N)Cc1ccc(O)cc1` here?
**A.** Active

**Q.** And the viability at 400 µM (4T1 [2])?
**A.** 37.5%

**Q.** And the Activity [3]?
**A.** Non-Toxic

**Q.** What about the “F-actin disruption (qualitative)” value (4T1 [4]) of the same compound?
**A.** Active

**Q.** And the Activity (Erythrocyte)?
**A.** Non-Toxic

**Q.** What about the Activity [5] of the same compound?
**A.** Non-Toxic

**Q.** And the residual activity [6]?
**A.** 34%

**Q.** And the Activity (4T1 [7])?
**A.** Active

**Q.** What about the inhibition (4T1 [8]) of the same compound?
**A.** inactive

**Q.** What about the Activity (4T1 [9]) of the same compound?
**A.** Active

**Q.** What about the Activity (4T1 [10]) of the same compound?
**A.** Dose-dependent effect

**Q.** And the Activity (4T1 [11])?
**A.** Active

**Q.** And the Activity [12]?
**A.** Non-Toxic

**Q.** What about the Activity (4T1 [13]) of the same compound?
**A.** inactive

**Q.** What about the Ratio (4T1 [14]) of the same compound?
**A.** 4.5

**Q.** And the Activity (4T1 [15])?
**A.** 56.2%

**Q.** And the Activity (4T1 [16])?
**A.** 7.08%

**Q.** What about the inhibition (4T1 [17]) of the same compound?
**A.** Active

**Q.** And the Activity (4T1 [18])?
**A.** 3.95%

**Q.** And the Activity (4T1 [19])?
**A.** Active

**Q.** And the Activity (4T1 [20])?
**A.** 46.42%

**Q.** What about the Activity [21] of the same compound?
**A.** Non-Toxic

**Q.** What about the Activity (4T1 [22]) of the same compound?
**A.** 30%

**Q.** And the inhibition (4T1 [23])?
**A.** Active

**Q.** And the Activity (4T1 [24])?
**A.** Active

**Q.** And the Activity (4T1 [25])?
**A.** Active

**Q.** What about the Activity (4T1 [26]) of the same compound?
**A.** 2.41%
